From ChEMBL document CHEMBL1765023, “Acetyl analogs of combretastatin A-4: synthesis and biological studies” (Bioorg Med Chem, 2011) come the findings set out here.

Molecules are shown by their SMILES. Bounds are passed on as bounds.

One data set relates to NCI-H322M. As to the kind of experiment: Growth inhibition of human NCI-H322M cells after 48 hrs by sulforhodamine B assay. The class given is functional. A digest of the protocol: (§1)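 NCI 60 human cancer cell line screen run at the National Cancer Institute. Cells had 48 h continuous exposure, and proliferation was read by sulforhodamine B staining. GI50 (50% growth inhibition) was taken from dose–response curves.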
A general note: In SRB staining, fixed cells bind dye roughly in proportion to their protein.

The test system of the next data set is KM12. As to the kind of experiment: Growth inhibition of human KM12 cells after 48 hrs by sulforhodamine B assay. The data set is classed as functional. The note with it: KM12, 48 h. In a few lines: as §1
Another data set has as its system SF-295. Put plainly: Growth inhibition of human SF295 cells after 48 hrs by sulforhodamine B assay. The data set is classed as functional. Conditions: SF-295, 48 h. A digest of the protocol:
as §1

For a further data set, the system named is SNB-19. As to the kind of experiment: Growth inhibition of human SNB19 cells after 48 hrs by sulforhodamine B assay. The class given is functional. The note with it: SNB-19, 48 h. A digest of the protocol:
(§2)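 Tested in the NCI 60 human cancer cell line panel. Cells were exposed continuously for 48 h and proliferation was read by sulforhodamine B staining. GI50 (concentration for 50% growth inhibition), TGI (total growth inhibition) and LC50 were taken from dose–response curves.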

In the next data set the test system is Malme-3M. As to the kind of experiment: Growth inhibition of human MALME-3M cells after 48 hrs by sulforhodamine B assay. The data set is classed as functional. Conditions: read-out: pTGI. A digest of the protocol:
as §1

The next data set concerns A498. Put plainly: Growth inhibition of human A498 cells after 48 hrs by sulforhodamine B assay. The class given is functional. The note with it: A498, 48 h. A digest of the protocol:
as §1

Another data set has as its system T47D. As to the kind of experiment: Growth inhibition of human T47D cells after 48 hrs by sulforhodamine B assay. The data set is classed as functional. In a few lines: as §2
A further data set has as its system Mus musculus. As to the kind of experiment: Toxicity in DBA2 mouse assessed as change in white blood count at 75 mg/kg, ip QD administered on alternate days for 17 days measured on day 23 relative to control. Conditions: in vivo, 408 h. The data set is classed as organism-based. The arrangement: dose 75 mg/kg, route intraperitoneal. In a few lines: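 Healthy female DBA2 mice, 5–7 weeks old, five per group, received 75 mg/kg ip on days 1, 5, 9, 13 and 17. Vehicle was PET (PEG400/ethanol/Tween 80, 6:3:1), 5% glucose and DMSO, with final ethanol 15% and DMSO 10%. Controls received 100 µL vehicle. Body weight was measured every other day. At sacrifice on day 23, blood counts (hematocrit, WBC, granulocytes, platelets) and liver, kidney and spleen appearance and weight were assessed.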

The nature of data set [1]: Growth inhibition of human […] cells after 48 hrs by sulforhodamine B assay. The class given is functional. A digest of the protocol: as §1

The term GI50 denotes the concentration giving 50% growth inhibition. High values mean less potent growth inhibition, low ones more potent growth inhibition. For the compound `COc1ccc(/C=C(/C(C)=O)c2cc(OC)c(OC)c(OC)c2)cc1O`, the GI50 is 513 nM in the data set with NCI-H322M; 112 nM with KM12; 263 nM with SF-295; 676 nM with SNB-19; 67.6 nM in the data set on A498; 100000 nM with T47D. The GI50 in data set [1] is 661 nM. The TGI with NCI-H322M (read-out: pTGI) was more than 100000 nM; in the data set with KM12 (read-out: pTGI (converted)) it was 1950 nM; in the data set with SF-295 (read-out: pTGI (converted)), 1050 nM; in the data set on SNB-19 (read-out: pTGI), more than 100000 nM; with Malme-3M, more than 100000 nM; in the data set with A498 (read-out: pTGI (converted)), 550 nM. Further, the TGI (in the data set with T47D (read-out: pTGI); in [1] (read-out: pTGI)) was more than 100000 nM each time. Also, the Activity entry in the data set with Mus musculus is “Non-toxic”.
